Assay outcomes from PubChem.
A selection: hits, their analogues and other compounds. The true share with any hit is near 2.7%.
Yeast growth inh – yeast BB579 growth reduction in restrictive medium | S. cerevisiae BB579 growth, OD615, 48 h | inhibition, % at 10 µM | 0.51% of 140,000 active | AID 804;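 active means inhibition above a set limit, 3 SD over the mean compound inhibition, cut at about 44% in these data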
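Assay system: S. cerevisiae DeaD strain BB579 yeast. Medium: CSMM-D restrictive synthetic medium containing dextrose (glucose). Times: 4 h cell preincubation, 48 h compound exposure, 30 °C humidified. Signal: OD615 turbidity measurement. Benchmarks: positive control amphotericin B 10 µg/mL.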
Yeast lifespan up – extends the lifespan of yeast; inhibition of the nicotinamide effect, % at 10 µM; 0.68% of 130,000 active; S. cerevisiae growth with nicotinamide, OD615; deaD strain in restrictive glucose medium;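 active means inhibition above a set limit, placed 3 SD over the median of all compounds, cut at about 26% in these data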;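 further: 0% = nicotinamide-treated wells and 100% = cells grown without nicotinamide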
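Assay system: engineered S. cerevisiae DeaD replicative-lifespan strain, galactose-grown log-phase cells; medium: restrictive CSMM-D dextrose medium; also added: nicotinamide, 1.5 mM, co-present with compound; schedule: 48 h compound exposure at 30 °C, humidified; detection: absorbance at 615 nm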
Phagocyt inh – inhibitors of macrophage phagocytosis. J774A.1 macrophage IgG-bead phagocytosis, imaging. inhibition, % at 5 µM. 0.07% of 110,000 active. AID 1029;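 active means inhibition above the mean of the plate negative controls plus 5 SD, cut at about 13% in these data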;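 further: phagocytic index as fraction of beads internalized from green versus red external bead signal; plate controls were DMSO negative control for no effect and cytochalasin-D positive control for full effect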
RAM inhibit – yeast RAM network inhibition; S. cerevisiae dse1pr::URA3 reporter, 5-FOA growth OD615, 2 d; analog-sensitive cbk1-as2 kinase mutant strain; inhibition, % at 50 µM; 1.8% of 190,000 active; AID 868;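 active means inhibition above a set limit, 3 SD over mean compound inhibition, cut at about 8.4% in these data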;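 further: 0% = DMSO-only wells with no growth and 100% = 10 µM 1-NA-PP1 full growth; inhibition rescues growth on 5-FOA so higher OD means more RAM inhibition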
Numbers without * were called inactive; nt = not tested or not shown.

SMILES	Yeast growth inh	Yeast lifespan up	Phagocyt inh	RAM inhibit
COc1cc(Br)cc(CNc2ccc(F)c([N+](=O)[O-])c2)c1O	nt	nt	nt	8.9*
C=CCNC1=C(Cl)C(=O)c2ccccc2C1=O	60*	-7	-2	2
CCCCCCOc1ccc(-c2ccc(C#N)cn2)cc1	-76	-15	0	10*
Cc1ccccc1NC(=O)CC(O)(C(F)(F)F)C(F)(F)F	-20	32*	0	1
COc1ccc(C(=O)NC(=S)NNC(=O)c2cnccn2)cc1	81*	2	-4	6
CC(=O)Nc1ccc(S(=O)(=O)NC(CC(=O)NCCCN2CCOCC2)C(C)C)cc1 (configuration not stated)	-27	-13	nt	1
O=C(CN1CCOCC1)Nc1ccccc1Sc1ccccc1	-28	2	-6	0
COc1ccc(C(=O)NC2CCN(C(=S)Nc3cccc(C)c3C)CC2)cc1	-49	-2	nt	8.6*
COCCn1c(SCC(=O)Nc2ccccc2)nc2c(oc3ccccc32)c1=O	nt	nt	nt	0
CCc1cc(C(=O)OC)c(NC(=O)CCCC(=O)O)s1	-27	-8	nt	1
COc1ccc(-c2nc(NC(=O)c3ccc(OCC(=O)N4CCOCC4)c(OC)c3)sc2C)cc1	-14	-1	-9	9.0*
O=C(Nc1ccccc1N1CCCC1)c1cc2ccccc2o1	-46	-20	nt	1
Cc1ccc2c(c1)CCCN2C(=O)c1ccoc1C	-17	-20	0	0
CCOc1ccccc1OCC(=O)NNC(=O)Cn1cnc2c1c(=O)n(C)c(=O)n2C	nt	nt	nt	3
C[C@@H](C(=O)NCc1ccccc1)[C@@H]1C[C@@]1(C)[C@@H](NC(=O)OCc1ccccc1)c1ccccc1	3	6	nt	7
CCCCNC(=S)N(C)/N=C/c1sc(N2CCCCC2)nc1-c1cccs1	-20	-5	-5	9.9*
Nc1nnc(/C=C/c2ccccc2)s1	nt	nt	nt	0
CC(C)c1nnc(NC(=O)c2c(O)c3cccc4c3n(c2=O)CCC4)s1	-33	40*	2	0
Cc1ccc(S(=O)(=O)N(CC(=O)Nc2ccccc2C(=O)O)c2ccccc2)cc1	nt	nt	nt	8.7*
CC1=NN(C(=O)Cc2ccc([N+](=O)[O-])cc2)C(O)(c2ccccc2)C1 (configuration not stated)	-44	-4	-2	-1
CC(C)N(Cc1nc(-c2ccccc2)no1)C(=O)CN(C)S(=O)(=O)c1ccccc1	-37	-8	2	8.7*
Cc1cc(S(=O)(=O)N(Cc2ccc(C(C)(C)C)cc2)Cc2cccs2)ccc1-n1cnnn1	-18	4	-8	9.3*
COc1ccc2cc(C(=O)O)ccc2c1	84*	-29	0	-1
Cc1ccc(-n2c(O)c(C=Nc3ccccc3-c3n[nH]c(=S)[nH]c3=O)c3ccccc3c2=O)c(C)c1	nt	nt	nt	11*
Cc1ccc(C(=O)NC(=S)Nc2cccc(NC(=O)c3ccccc3Cl)c2)cc1[N+](=O)[O-]	-44	-5	-5	3
SMILES	Yeast growth inh	Yeast lifespan up	Phagocyt inh	RAM inhibit
CCc1[nH]nc2c1C(c1ccsc1)C(C#N)=C(N)O2 (configuration not stated)	-19	nt	nt	3
CCOc1ccc(/C=C2\SC(=S)N(Nc3ccccc3)C2=O)cc1OC	-38	1	-5	7
Cc1cc(Cl)ccc1Oc1ncc(-c2ccc(Cl)cc2)cn1	-41	-2	nt	11*
Cc1nc(SCc2ccccc2F)c2cnn(-c3ccccc3)c2n1	nt	nt	nt	11*
CCOC(=O)CNC(=O)C(NC(=O)C1CCC(C)CC1)C(C)CC (configuration not stated)	-50	-11	2	1
Cc1cc(C(=O)CCl)c(C)n1CCc1ccc(F)cc1	nt	nt	nt	2
c1ccc(C[n+]2c(-c3ccccc3)csc2Nc2ccccc2)cc1	-16	7	nt	4
O=C(O)C1Nc2c(O)cc(Cl)c([N+](=O)[O-])c2C2C=CCC12 (configuration not stated)	nt	nt	nt	6
O=C(CSCc1c(Cl)cccc1Cl)Nc1ccc2c(c1)OCO2	-37	6	0	9.7*
COc1ccc(C(=O)NC2CCN(C(=S)Nc3ccc(C)c(C)c3)CC2)cc1	-32	5	-9	4
O=C(CSc1nnc(CNc2ccc(F)cc2)o1)N1c2ccccc2Sc2ccccc21	-11	-7	nt	5
O=S(=O)(NCc1ccco1)c1ccc(Cl)nc1	-15	0	-4	3
O=S(=O)(Nc1ccc(-n2cccc2)cc1)c1ccc(F)cc1	nt	nt	nt	-1
O=C(Nc1cccc(C(F)(F)F)c1)NC1CCCCC1	-66	-4	0	2
Cc1ccc(Cn2ncc3c(N4CCN(c5ccccc5C)CC4)ncnc32)cc1	-36	-5	-1	10*
CCOC(=O)CCN(Cc1cccs1)S(=O)(=O)c1ccc(F)cc1	-22	8	2	1
CCOC(=O)C1=C(C)N=c2s/c(=C3\C(=O)Nc4ccccc43)c(=O)n2C1c1ccc2c(c1)OCO2 (configuration not stated)	-26	-10	-1	10*
CCOC(=O)c1c(-c2cccc([N+](=O)[O-])c2)csc1NC(=O)C1CCCCC1	-31	nt	nt	8.6*
CCOC(=O)c1c(C)oc2c1c(C=NCc1ccccn1)c(O)c1ccccc12	-59	31*	2	3
COc1nccnc1NS(=O)(=O)c1ccc(NC(=S)NC(=O)c2ccc(F)c(F)c2)cc1	-46	10	-2	3
Cc1cc(C)n2nc(S(=O)(=O)NC(C)(C)C)nc2n1	nt	nt	nt	4
Cc1nc(C#N)c(N/N=C/c2c(F)cccc2Cl)o1	-17	-6	nt	0
C=CCN(CC=C)S(=O)(=O)c1ccc2nc(NC(=O)C(C)C)sc2c1	-41	76*	-1	0
N#Cc1c(Nc2ccccc2)sc(C(=O)c2ccc(F)cc2)c1N	-28	3	0	11*
COc1cccc(NC(=O)NC2CCCc3ccccc32)c1 (configuration not stated)	nt	nt	nt	8.8*
SMILES	Yeast growth inh	Yeast lifespan up	Phagocyt inh	RAM inhibit
Cc1ccc(NC(=O)c2cc(S(=O)(=O)NCCC3=CCCCC3)ccc2F)cc1F	-14	-3	nt	3
Cc1cc(=O)[nH]c(SCc2nc3ccccc3s2)n1	46*	-13	1	0
O=C(CCl)Nc1nc(-c2ccco2)c(-c2ccco2)s1	39	-4	-1	1
Cc1c(Cl)cccc1N(CC(=O)NC1CCCCC1)S(C)(=O)=O	-30	-1	0	1
O=C(NCc1ccc(F)cc1)c1ccccc1OCc1ccccc1	0	-4	-6	10*
O=C1c2ccccc2-c2nc3ccccc3nc21	85*	-15	0	0
COc1ccc(OC)c(-c2cc(C(=O)N3CCCc4ccccc43)no2)c1	-41	-2	0	9.3*
COc1ccc(NC(=O)C2CCCN2S(=O)(=O)c2ccc(F)cc2)cc1 (configuration not stated)	-52	-5	0	1
CCOC(=O)c1c(C)[nH]c(C=C2C(=O)CCCC2=O)c1O	-31	8	3	0
CN(c1cccc(NC(=O)COc2ccc(Cl)cc2Cl)c1)S(C)(=O)=O	-23	nt	nt	8.8*
